Experimental data reported in ChEMBL document CHEMBL1129737, “Mechanism of selective incorporation of the melanoma seeker 2-thiouracil into growing melanin” (1996).

What was measured:
Mus musculus [1] = organism: Mus musculus; assay: HPCL quantitation of resulting degradation product, pyrrole-2,3,5-tricarboxylic acid (PTCA) content after tumor isolation at 90 min of assay; format: functional, organism-based
In short: (§1)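 B16 tumours were grown s.c. in female C57Bl/6 mice, which were given 10 μCi [2-14C]TU two weeks later. At each time point, melanosomes were isolated by sucrose density gradient ultracentrifugation. 4 mg was oxidized with alkaline H2O2 (1 M NaOH, 30% H2O2) for 3 h at 25 °C. PTCA was quantified by HPLC with 280 nm detection and expressed per mg.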

Mus musculus [2] = assay: Absorbance at 350 nM of a solution of melanosomes […] from tumor after ip injection at 30 min of assay as a measure of pigment content of tissue; format: functional
Mus musculus [3] = assay: Specific Incorporation (cpm/mg of melanin) of melanin after isolation from tumor after ip injection at 30 min of assay; format: functional
In short: (§2)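 Mice (female C57Bl/6, s.c. B16 melanoma, two weeks) received 10 μCi [2-14C]TU and were euthanized at the noted times. Tumours were weighed, frozen, homogenized in 1% acetic acid–ethanol (30:70) and centrifuged. Melanosomal melanin was purified on a sucrose density gradient, dried to constant weight, and radioactivity was expressed as cpm/mg melanin.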

Mus musculus [4] = assay: Absorbance at 350 nM of a solution of melanosomes obtained by treatment in hot alkali from tumor after ip injection at 90 min of assay as a measure of pigment content of tissue; format: functional
Mus musculus [5] = assay: Specific Incorporation (cpm/mg of melanin) of melanin after isolation from tumor after ip injection at 180 min of assay; format: functional; in short: as §2
Mus musculus [6] = assay: Absorbance at 350 nM of a solution of melanosomes obtained by treatment in hot alkali from tumor after ip injection at 180 min of assay as a measure of pigment content of tissue; format: functional
Mus musculus [7] = organism: Mus musculus; assay: HPCL quantitation of resulting degradation product, pyrrole-2,3,5-tricarboxylic acid (PTCA) content after tumor isolation at 30 min of assay; format: functional, organism-based; in short: as §1
Mus musculus [8] = assay: Specific Incorporation (cpm/mg of melanin) of melanin after isolation from tumor after ip injection at 90 min of assay; format: functional; in short: as §2
Mus musculus [9] = assay: Absorbance at 350 nM of a solution of melanosomes obtained by treatment in hot alkali from tumor after ip injection at 0 min of assay as a measure of pigment content of tissue; format: functional
Mus musculus [10] = organism: Mus musculus; assay: HPCL quantitation of resulting degradation product, pyrrole-2,3,5-tricarboxylic acid (PTCA) content after tumor isolation at 0 min of assay; format: functional, organism-based; in short: as §1
Mus musculus [11] = organism: Mus musculus; assay: HPCL quantitation of resulting degradation product, pyrrole-2,3,5-tricarboxylic acid (PTCA) content after tumor isolation at 180 min of assay; format: functional, organism-based; in short: as §1

O=c1cc[nH]c(=S)[nH]1 [THIOURACIL]
Concentration (Mus musculus [1]): 560 ng/mg | Activity (Mus musculus [2]): 0.032 | Specific incorporation (Mus musculus [3]): 2500 c.p.m. (mg of melanin)-1 | Activity (Mus musculus [4]): 0.036 | Specific incorporation (Mus musculus [5]): 2300 c.p.m. (mg of melanin)-1 | Activity (Mus musculus [6]): 0.043 | Concentration (Mus musculus [7]): 493 ng/mg | Specific incorporation (Mus musculus [8]): 2600 c.p.m. (mg of melanin)-1 | Activity (Mus musculus [9]): 0.071 | Concentration (Mus musculus [10]): 1120 ng/mg | Concentration (Mus musculus [11]): 589 ng/mg
